Consider 36 sequences from the array DNA melting data of Ke et al. (doi:10.1101/2024.01.08.574731).

A short description of series [1]: folding enthalpy; higher = less favourable; fluorescence melt of hairpins on a sequencing array, two-state fit. Particulars: sodium 0.088 M. Summed up: (§1)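 Two-state fits, bootstrapped, provided melting temperature and folding enthalpy from Cy3 fluorescence normalised to pre-quench Cy3 and to control constructs. Library hairpins with annealed Cy3 and quencher oligos were imaged on a sequenced MiSeq flow cell in 50 mM Na-HEPES pH 8.0, 25 mM NaCl, at 2.5 °C intervals up to 60 °C. Four replicates were combined with inverse-variance weighting. A 9.35 °C upward shift was applied to fitted temperatures to match UV melts.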

A short description of series [2]: melting temperature; fluorescence melt of hairpins on a sequencing array, two-state fit, raised by 9.35 °C to match UV melts. The note with it: sodium 0.088 M. The essentials: as §1

As to GTGACCCGAAAGGGCCAC (((.(((....))).))), in series [1], the folding enthalpy was -41 kcal/mol. Besides, the Tm in series [2] was 59.5 °C.

As for GTGACCGAAAGGTATCAC ((((((....)))..))), the folding enthalpy in series [1] is -14.8 kcal/mol. Moreover, the Tm in series [2] worked out at 39.7 °C.

Regarding GTGACCGAAAGGTCCAC ((((((....))).))), the folding enthalpy in series [1] was -11.3 kcal/mol. Besides, in series [2], the Tm is 47.1 °C.

For GTGACCGAAAGGTTGCAC ((((((....)))..))), the folding enthalpy in series [1] is -13.8 kcal/mol. Besides, the Tm in series [2] amounted to 42.2 °C.

As to GTGACCGGAAACGGTCGC (.(((((....))))).), the folding enthalpy in series [1] is -19.9 kcal/mol. Also, in series [2], the Tm is 63.5 °C.

Consider GTGACTACGAAAGTACAC (((..(((....)))))), for which, in series [1], the folding enthalpy was -6.75 kcal/mol. Besides, in series [2], the Tm came out at 29.3 °C.

In the case of GTGACTCGAAAGAGACAC (((.(((....))).))), in series [1], the folding enthalpy was -32.1 kcal/mol. The Tm in series [2] worked out at 54.3 °C.

For GTGACTGCGAAAGCACAC (((..(((....)))))), the folding enthalpy in series [1] was -8.82 kcal/mol. Moreover, the Tm in series [2] was 38.8 °C.

For GTGACTGGAAACGGTCAC (((((.(....).))))), the folding enthalpy in series [1] was -49.6 kcal/mol. For the same sequence, the Tm in series [2] was found to be 53.2 °C.

For the sequence GTGAGATCGAAAGATCAC (((..(((....)))))), the folding enthalpy in series [1] was -17.6 kcal/mol. In addition, the Tm in series [2] came to 45.6 °C.

GTGAGCCCGAAAGGGCAC (((..(((....)))))): the folding enthalpy in series [1] was -11.2 kcal/mol. Further, the Tm in series [2] is 52.5 °C.

On to GTGAGCGAAAGCTCCCAC ((((((....)))..))), for which, in series [1], the folding enthalpy was -8.27 kcal/mol. In addition, the Tm in series [2] was determined as 36.4 °C.

Consider GTGAGCGAAAGCTGACAC ((((((....)))..))), for which the folding enthalpy in series [1] was -16.6 kcal/mol. For the same sequence, the Tm in series [2] was determined as 41.2 °C.

Regarding GTGAGCGAAAGCTGGCAC ((((((....)))..))), in series [1], the folding enthalpy is -9 kcal/mol. Besides, in series [2], the Tm was 43 °C.

In the case of GTGAGCGAAAGCTTCCAC ((((((....)))..))), the folding enthalpy in series [1] is -15.2 kcal/mol. In series [2], the Tm was 28.7 °C.

In the case of GTGAGCGAAAGCTTGCAC ((((((....)))..))), the folding enthalpy in series [1] is -7.82 kcal/mol. Also, the Tm in series [2] was 51.4 °C.

Regarding GTGAGGCGAAAGCCCAC (((.(((....)))))), the folding enthalpy in series [1] is -18.4 kcal/mol. For the same sequence, in series [2], the Tm turned out to be 61.8 °C.

Take GTGAGGGAAACCTCAC ((((((....)))))): the folding enthalpy in series [1] was -31.7 kcal/mol. Further, the Tm in series [2] amounted to 60.2 °C.

Take GTGAGGGGAAACCCTTGC (..((((....))))..): in series [1], the folding enthalpy was -16.4 kcal/mol. Also, the Tm in series [2] was found to be 38.7 °C.

Consider GTGAGGGGAAACTCTCAC (((((.(....).))))), for which the folding enthalpy in series [1] is -32 kcal/mol. Moreover, the Tm in series [2] turned out to be 49.4 °C.

For GTGAGGTCGAAAGACCAC (((..(((....)))))), the folding enthalpy in series [1] was -13 kcal/mol. Besides, the Tm in series [2] was determined as 48.9 °C.

On to GTGAGTACGAAAGTACAC (((..(((....)))))), for which, in series [1], the folding enthalpy was -16.3 kcal/mol. The Tm in series [2] was 42.2 °C.

Regarding GTGAGTCGAAAGACCCAC (((.(((....))).))), the folding enthalpy in series [1] is -29.4 kcal/mol. For the same sequence, in series [2], the Tm was 49.3 °C.

For GTGAGTGGAAACACCCAC (((.(((....))).))), the folding enthalpy in series [1] was -31.4 kcal/mol. Further, the Tm in series [2] worked out at 43.2 °C.

On to GTGAGTGGAAACGCTTAC ((.((.(....).)).)), for which, in series [1], the folding enthalpy is -16.2 kcal/mol. Besides, in series [2], the Tm worked out at 33.1 °C.

As for GTGATCACGAAAGTGCAC (((..(((....)))))), the folding enthalpy in series [1] is -12.5 kcal/mol. Besides, the Tm in series [2] came out at 30.7 °C.

As to GTGATCGAAAGATAGCAC ((((((....)))..))), the folding enthalpy in series [1] is -15.6 kcal/mol. For the same sequence, the Tm in series [2] turned out to be 28.3 °C.

Take GTGATCGAAAGATCCAC ((((((....))).))): in series [1], the folding enthalpy is -13.3 kcal/mol. The Tm in series [2] was found to be 43.9 °C.

In the case of GTGATCGAAAGATCCCAC ((((((....)))..))), in series [1], the folding enthalpy was -10.7 kcal/mol. Moreover, the Tm in series [2] stood at 32.4 °C.

As for GTGATCGAAAGATTCAC ((((((....))).))), the folding enthalpy in series [1] was -24.1 kcal/mol. For the same sequence, in series [2], the Tm stood at 43.4 °C.

On to GTGATCGGAAACAATCAC (((((.(....).))))), for which the folding enthalpy in series [1] was -32.9 kcal/mol. In addition, the Tm in series [2] was found to be 36.3 °C.

Consider GTGATGCGAAAGCAACAC (((.(((....))).))), for which the folding enthalpy in series [1] was -33.4 kcal/mol. In addition, in series [2], the Tm stood at 56.4 °C.

For the sequence GTGATGCGAAAGCACCAC (((.(((....))).))), the folding enthalpy in series [1] was -29.2 kcal/mol. Moreover, the Tm in series [2] worked out at 54.2 °C.

In the case of GTGATGGGAAACCACCAC (((.(((....))).))), in series [1], the folding enthalpy was -29.7 kcal/mol. Moreover, the Tm in series [2] stood at 42.3 °C.

Regarding GTGATGGGAAACCGTTAC ((.(.((....)).).)), in series [1], the folding enthalpy was -18.6 kcal/mol. The Tm in series [2] stood at 31 °C.

Turning to GTGATTCGAAAGAACCAC (((.(((....))).))), the folding enthalpy in series [1] is -33.2 kcal/mol. The Tm in series [2] turned out to be 44.8 °C.
